Data published in ChEMBL document CHEMBL1255443, “CEM-101 activity against Gram-positive organisms” (Antimicrob Agents Chemother, 2010).
In brackets after ≈: the same amount, converted by molar mass. Activity calls are given as the source filed them.

Assays:
[1] = tested on: Staphylococcus epidermidis; assay: Antibacterial activity against Staphylococcus epidermidis 2777A assessed as bacteriostatic by time kill study
[2] = tested on: Streptococcus mitis; assay: Antibacterial activity against Streptococcus mitis 112-1885A assessed as bactericidal at 2 times MIC in 24 hrs by time kill study; format: functional, organism-based
In short: (§1)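 Time-kill assay following earlier published methods. Each agent tested at 2×, 4× and 8× its MIC for the strain. Viable colony counts taken at 0, 2, 4, 8 and 24 h. Bactericidal activity defined as a ≥3 log10 CFU/ml drop from the starting inoculum within 24 h.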

[3] = tested on: Streptococcus mitis; assay: Antibacterial activity against Streptococcus mitis 112-1885A assessed as bactericidal at 4 times MIC in 24 hrs by time kill study; format: functional, organism-based
In short: as §1

[4] = tested on: Streptococcus mitis; assay: Antibacterial activity against Streptococcus mitis 112-1885A assessed as bactericidal at 8 times MIC in 24 hrs by time kill study; format: functional, organism-based
In short: as §1

[5] = tested on: Staphylococcus aureus; assay: Antibacterial activity against Staphylococcus aureus ATCC 29213 assessed as bactericidal at 8 times MIC in 24 hrs by time kill study; format: functional, organism-based
In short: as §1

[6] = tested on: Staphylococcus aureus; assay: Antimicrobial activity against Staphylococcus aureus 024-11490A after passaging with CEM-101 by broth microdilution method; format: functional
In short: (§2)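 Multistep resistance selection by CLSI reference broth microdilution. The full content of the last well showing growth was resuspended in broth to a 0.5 McFarland standard, and 5 × 10^5 CFU/ml was used for the next MIC panel, repeated over 7 passage days. Reversion was checked by three consecutive drug-free agar passages, followed by a final broth microdilution MIC. A ≥8-fold MIC change from initial counted as significant resistance.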

[7] = tested on: Streptococcus pyogenes; assay: Antimicrobial activity against Streptococcus pyogenes 117-1612A after passaging with CEM-101 by broth microdilution method; format: functional
In short: as §2

[8] = tested on: Enterococcus faecalis; assay: Antibacterial activity against Enterococcus faecalis ATCC 29212 assessed as bacteriostatic by time kill study; format: functional, organism-based
In short: as §1

[9] = tested on: Staphylococcus epidermidis; assay: Antibacterial activity against Staphylococcus epidermidis 2777A assessed as bactericidal at 4 times MIC in 24 hrs by time kill study
[10] = tested on: Staphylococcus epidermidis; assay: Antibacterial activity against Staphylococcus epidermidis assessed as log cell killing at 8 times MIC in 24 hrs by time kill study; format: functional
In short: as §1

[11] = tested on: Streptococcus pneumoniae; assay: Antimicrobial activity against Streptococcus pneumoniae ATCC 49619 after passaging with CEM-101 by broth microdilution method; format: functional
In short: as §2

[12] = tested on: Streptococcus pyogenes; assay: Antibacterial activity against Streptococcus pyogenes assessed as log cell killing at 8 times MIC in 24 hrs by time kill study; format: functional
In short: as §1

[13] = tested on: Staphylococcus aureus; assay: Antimicrobial activity against Staphylococcus aureus 117-472D after passaging with CEM-101 by broth microdilution method; format: functional
In short: as §2

[14] = tested on: Enterococcus faecium; assay: Antimicrobial activity against Enterococcus faecium 067- after passaging with CEM-101 by broth microdilution method; format: functional
In short: as §2

[15] = tested on: Staphylococcus aureus; assay: Antibacterial activity against Staphylococcus aureus ATCC 29213 assessed as log cell killing at 8 times MIC in 24 hrs by time kill study; format: functional
In short: as §1

[16] = tested on: Staphylococcus aureus; assay: Antibacterial activity against Staphylococcus aureus ATCC 29213 assessed as bactericidal at 2 times MIC in 24 hrs by time kill study; format: functional, organism-based
In short: as §1

[17] = tested on: Streptococcus pneumoniae; assay: Antimicrobial activity against Streptococcus pneumoniae 075-241B after passaging with CEM-101 by broth microdilution method; format: functional
In short: as §2

[18] = tested on: Streptococcus mitis; assay: Antimicrobial activity against Streptococcus mitis 051-4933A after passaging with CEM-101 by broth microdilution method; format: functional
In short: as §2

[19] = tested on: Staphylococcus epidermidis; assay: Antimicrobial activity against Staphylococcus epidermidis 095-2777A by broth microdilution method
[20] = tested on: Streptococcus pneumoniae; assay: Antibacterial activity against Streptococcus pneumoniae ATCC 49619 assessed as log cell killing at 8 times MIC in 24 hrs by time kill study; format: functional
In short: as §1

[21] = tested on: Streptococcus pyogenes; assay: Antibacterial activity against Streptococcus pyogenes 088-11708A assessed as bactericidal at 4 times MIC in 24 hrs by time kill study; format: functional, organism-based
In short: as §1

[22] = tested on: Streptococcus mitis; assay: Antimicrobial activity against Streptococcus mitis 112-1885A after passaging with CEM-101 by broth microdilution method; format: functional
In short: as §2

[23] = tested on: Enterococcus faecalis; assay: Antimicrobial activity against Enterococcus faecalis ATCC 29212 after passaging with CEM-101 by broth microdilution method; format: functional
In short: as §2

[24] = tested on: Enterococcus faecalis; assay: Antimicrobial activity against Enterococcus faecalis 061-6556A after passaging with CEM-101 by broth microdilution method; format: functional
In short: as §2

[25] = tested on: Streptococcus pyogenes; assay: Antibacterial activity against Streptococcus pyogenes 088-11708A assessed as bactericidal at 2 times MIC in 24 hrs by time kill study; format: functional, organism-based
In short: as §1

[26] = tested on: Staphylococcus aureus; assay: Antibacterial activity against Staphylococcus aureus ATCC 29213 assessed as bactericidal at 4 times MIC in 24 hrs by time kill study; format: functional, organism-based
In short: as §1

[27] = tested on: Moraxella catarrhalis; assay: Antimicrobial activity against Moraxella catarrhalis 117-10142A after passaging with CEM-101 by broth microdilution method; format: functional
In short: as §2

[28] = tested on: Staphylococcus aureus; assay: Antimicrobial activity against Staphylococcus aureus ATCC 29213 after passaging with CEM-101 by broth microdilution method; format: functional
In short: as §2

[29] = tested on: Staphylococcus aureus; assay: Antimicrobial activity against Staphylococcus aureus 117-453D after passaging with CEM-101 by broth microdilution method; format: functional
In short: as §2

[30] = tested on: Streptococcus pyogenes; assay: Antimicrobial activity against Streptococcus pyogenes 088-11708A after passaging with CEM-101 by broth microdilution method; format: functional
In short: as §2

[31] = tested on: Enterococcus faecium; assay: Antimicrobial activity against Enterococcus faecium 086-15387A after passaging with CEM-101 by broth microdilution method; format: functional
In short: as §2

[32] = tested on: Streptococcus pneumoniae; assay: Antibacterial activity against Streptococcus pneumoniae 241B assessed as bacteriostatic by time kill study; format: functional, organism-based
In short: as §1

[33] = tested on: Staphylococcus aureus; assay: Antimicrobial activity against Staphylococcus aureus NRS384 after passaging with CEM-101 by broth microdilution method; format: functional
In short: as §2

[34] = tested on: Staphylococcus epidermidis; assay: Antibacterial activity against Staphylococcus epidermidis 2777A assessed as bactericidal at 8 times MIC in 24 hrs by time kill study
[35] = tested on: Haemophilus influenzae; assay: Antimicrobial activity against Haemophilus influenzae ATCC 49247 after passaging with CEM-101 by broth microdilution method; format: functional
In short: as §2

[36] = tested on: Enterococcus faecalis; assay: Antimicrobial activity against Enterococcus faecalis 067-6633A after passaging with CEM-101 by broth microdilution method; format: functional
In short: as §2

[37] = tested on: Streptococcus pyogenes; assay: Antibacterial activity against Streptococcus pyogenes 088-11708A assessed as bactericidal at 8 times MIC in 24 hrs by time kill study; format: functional, organism-based
In short: as §1

[38] = tested on: Staphylococcus epidermidis; assay: Antibacterial activity against Staphylococcus epidermidis 2777A assessed as bactericidal at 2 times MIC in 24 hrs by time kill study
[39] = tested on: Staphylococcus haemolyticus; assay: Antimicrobial activity against Staphylococcus haemolyticus 064-4090A after passaging with CEM-101 by broth microdilution method; format: functional
In short: as §2

[40] = tested on: Streptococcus pneumoniae; assay: Antimicrobial activity against Streptococcus pneumoniae 127-2273B after passaging with CEM-101 by broth microdilution method; format: functional
In short: as §2

[41] = tested on: Streptococcus pneumoniae; assay: Antimicrobial activity against Streptococcus pneumoniae 063-1085A after passaging with CEM-101 by broth microdilution method; format: functional
In short: as §2

[42] = tested on: Staphylococcus aureus; assay: Antimicrobial activity against Staphylococcus aureus 004-573D after passaging with CEM-101 by broth microdilution method; format: functional
In short: as §2

[43] = tested on: Streptococcus pyogenes; assay: Antibacterial activity against Streptococcus pyogenes 117-1612A assessed as bactericidal at 8 times MIC in 24 hrs by time kill study; format: functional, organism-based
In short: as §1

[44] = tested on: Streptococcus pneumoniae; assay: Antibacterial activity against Streptococcus pneumoniae ATCC 49619 assessed as bactericidal at 2 times MIC in 24 hrs by time kill study; format: functional, organism-based
In short: as §1

[45] = tested on: Streptococcus pneumoniae; assay: Antibacterial activity against Streptococcus pneumoniae ATCC 49619 assessed as bactericidal at 8 times MIC in 24 hrs by time kill study; format: functional, organism-based
In short: as §1

[46] = tested on: Streptococcus pneumoniae; assay: Antibacterial activity against Streptococcus pneumoniae ATCC 49619 assessed as bactericidal at 4 times MIC in 24 hrs by time kill study; format: functional, organism-based
In short: as §1

For CC[C@H]1OC(=O)[C@H](C)C(=O)[C@H](C)[C@@H](O[C@@H]2O[C@H](C)C[C@H](N(C)C)[C@H]2O)[C@](C)(OC)C[C@@H](C)C(=O)[C@H](C)[C@H]2N(CCCCn3cnc(-c4cccnc4)c3)C(=O)O[C@]12C, the Activity [1] was “Active”, the Activity [2] was “Active” and the Activity [3] was “Active”. The Activity [4] was “Active” and the Activity [5] was “Active”.
For CC[C@H]1OC(=O)[C@@](C)(F)C(=O)[C@H](C)[C@@H](O[C@@H]2O[C@H](C)C[C@H](N(C)C)[C@H]2O)[C@](C)(OC)C[C@@H](C)C(=O)[C@H](C)[C@H]2N(CCCCn3cc(-c4cccc(N)c4)nn3)C(=O)O[C@]12C [SOLITHROMYCIN], the MIC [6] was 0.12 µg/mL (≈ 0.142 µM), the MIC [7] was 0.015 µg/mL (≈ 0.0178 µM) and the Activity [8] was “Active”. For the same molecule, the Activity [9] was “Active”, the Activity [10] was “>=3 log10CFU/ml” and the MIC [11] was 0.008 µg/mL (≈ 0.00947 µM). The Activity [12] was “>=3 log10CFU/ml”, the MIC [13] was 0.12 µg/mL (≈ 0.142 µM) and the MIC [14] was 0.06 µg/mL (≈ 0.071 µM). For the same molecule, the Activity [15] was “>=3 log10CFU/ml”, the Activity [16] was “Active” and the MIC [17] was 0.015 µg/mL (≈ 0.0178 µM). The MIC [18] was 0.12 µg/mL (≈ 0.142 µM), the MIC [19] was 0.12 µg/mL (≈ 0.142 µM) and the Activity [20] was “>=3 log10CFU/ml”. The Activity [21] was “Active”, the MIC [22] was at most 0.008 µg/mL and the MIC [23] was 0.03 µg/mL (≈ 0.0355 µM). For the same molecule, the MIC [24] was 0.06 µg/mL (≈ 0.071 µM), the Activity [25] was “Active” and the Activity [26] was “Active”. For the same molecule, the MIC [27] was 0.12 µg/mL (≈ 0.142 µM), the MIC [28] was 0.06 µg/mL (≈ 0.071 µM) and the MIC [29] was 0.12 µg/mL (≈ 0.142 µM). The MIC [30] was 0.06 µg/mL (≈ 0.071 µM), the Activity [5] was “Active” and the MIC [31] was 1 µg/mL (≈ 1.18 µM). For the same molecule, the Activity [32] was “Active”, the MIC [33] was 0.12 µg/mL (≈ 0.142 µM) and the Activity [34] was “Active”. For the same molecule, the MIC [35] was 2 µg/mL (≈ 2.37 µM), the MIC [36] was 2 µg/mL (≈ 2.37 µM) and the Activity [37] was “Active”. For the same molecule, the Activity [38] was “Active”, the MIC [39] was 0.12 µg/mL (≈ 0.142 µM) and the MIC [40] was 0.06 µg/mL (≈ 0.071 µM). For the same molecule, the MIC [41] was 0.015 µg/mL (≈ 0.0178 µM) and the MIC [42] was 0.12 µg/mL (≈ 0.142 µM).
In the case of CC[C@H]1OC(=O)[C@H](C)[C@@H](O[C@H]2C[C@@](C)(OC)[C@@H](O)[C@H](C)O2)[C@H](C)[C@@H](O[C@@H]2O[C@H](C)C[C@H](N(C)C)[C@H]2O)[C@](C)(OC)C[C@@H](C)C(=O)[C@H](C)[C@@H](O)[C@]1(C)O [CLARITHROMYCIN], the Activity [5] is reported as “Active”.
CC[C@H]1OC(=O)[C@H](C)[C@@H](O[C@H]2C[C@@](C)(OC)[C@@H](O)[C@H](C)O2)[C@H](C)[C@@H](O[C@@H]2O[C@H](C)C[C@H](N(C)C)[C@H]2O)[C@](C)(O)C[C@@H](C)C(=O)[C@H](C)[C@@H](O)[C@]1(C)O was tested, and the Activity [43] was “Active”, the Activity [44] was “Active” and the Activity [5] was “Active”. The Activity [45] was “Active” and the Activity [46] was “Active”.
